Measured values: PubChem BioAssay
Activity calls are given as the source filed them.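 How the source made its calls, unless noted: active means viability at or below 30% in both replicate assays; inconclusive means viability at or below 30% in just one of the two assays; inactive means the rest.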

Experiments:
[1] = biological target: Pantothenate synthetase (Mycobacterium tuberculosis (strain ATCC 25618 / H37Rv)) (UniProt P9WIL5); assay: Recombinant Mtb pantothenate synthetase (PanC) inhibitors, coupled enzyme, confirmatory (AID 375; call rule not given here;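 further: 0% = full reaction with vehicle and 100% = no enzyme background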); settings: coupled enzyme assay; at 10 µM, stronger effect = higher value
Chain of Pantothenate synthetase (Mycobacterium tuberculosis (strain ATCC 25618 / H37Rv)) (P9WIL5 whole entry, looked up): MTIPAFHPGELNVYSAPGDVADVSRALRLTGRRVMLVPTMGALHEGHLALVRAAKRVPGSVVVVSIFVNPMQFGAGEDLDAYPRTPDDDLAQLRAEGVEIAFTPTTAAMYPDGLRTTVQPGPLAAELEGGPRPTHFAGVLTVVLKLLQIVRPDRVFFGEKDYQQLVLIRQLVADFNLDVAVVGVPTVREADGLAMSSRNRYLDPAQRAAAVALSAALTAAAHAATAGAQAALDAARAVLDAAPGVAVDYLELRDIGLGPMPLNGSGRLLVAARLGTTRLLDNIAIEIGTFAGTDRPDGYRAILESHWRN

[2] = reducers of endogenous Her2 protein level, primary screen, SKBR3 breast tumor cells, AlphaScreen, ATP viability (AID 461;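 active means Her2 level under about 52% in both replicate screens, with viability over 70% of control, limit read from the data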;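 on Her2 level: lower value means less Her2 protein in the cells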;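 on viability: percent of carrier control wells set as 100% viability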); settings: 18-24 h, measured here: SKBR3 viability, ATP luminescence, at 10 µM
[3] = biological target: Receptor tyrosine-protein kinase erbB-2 (Homo sapiens) (UniProt P04626); assay: as above; settings: 18-24 h, at 10 µM, stronger effect = lower value
Chain of Receptor tyrosine-protein kinase erbB-2 (Homo sapiens) (P04626 whole entry, looked up): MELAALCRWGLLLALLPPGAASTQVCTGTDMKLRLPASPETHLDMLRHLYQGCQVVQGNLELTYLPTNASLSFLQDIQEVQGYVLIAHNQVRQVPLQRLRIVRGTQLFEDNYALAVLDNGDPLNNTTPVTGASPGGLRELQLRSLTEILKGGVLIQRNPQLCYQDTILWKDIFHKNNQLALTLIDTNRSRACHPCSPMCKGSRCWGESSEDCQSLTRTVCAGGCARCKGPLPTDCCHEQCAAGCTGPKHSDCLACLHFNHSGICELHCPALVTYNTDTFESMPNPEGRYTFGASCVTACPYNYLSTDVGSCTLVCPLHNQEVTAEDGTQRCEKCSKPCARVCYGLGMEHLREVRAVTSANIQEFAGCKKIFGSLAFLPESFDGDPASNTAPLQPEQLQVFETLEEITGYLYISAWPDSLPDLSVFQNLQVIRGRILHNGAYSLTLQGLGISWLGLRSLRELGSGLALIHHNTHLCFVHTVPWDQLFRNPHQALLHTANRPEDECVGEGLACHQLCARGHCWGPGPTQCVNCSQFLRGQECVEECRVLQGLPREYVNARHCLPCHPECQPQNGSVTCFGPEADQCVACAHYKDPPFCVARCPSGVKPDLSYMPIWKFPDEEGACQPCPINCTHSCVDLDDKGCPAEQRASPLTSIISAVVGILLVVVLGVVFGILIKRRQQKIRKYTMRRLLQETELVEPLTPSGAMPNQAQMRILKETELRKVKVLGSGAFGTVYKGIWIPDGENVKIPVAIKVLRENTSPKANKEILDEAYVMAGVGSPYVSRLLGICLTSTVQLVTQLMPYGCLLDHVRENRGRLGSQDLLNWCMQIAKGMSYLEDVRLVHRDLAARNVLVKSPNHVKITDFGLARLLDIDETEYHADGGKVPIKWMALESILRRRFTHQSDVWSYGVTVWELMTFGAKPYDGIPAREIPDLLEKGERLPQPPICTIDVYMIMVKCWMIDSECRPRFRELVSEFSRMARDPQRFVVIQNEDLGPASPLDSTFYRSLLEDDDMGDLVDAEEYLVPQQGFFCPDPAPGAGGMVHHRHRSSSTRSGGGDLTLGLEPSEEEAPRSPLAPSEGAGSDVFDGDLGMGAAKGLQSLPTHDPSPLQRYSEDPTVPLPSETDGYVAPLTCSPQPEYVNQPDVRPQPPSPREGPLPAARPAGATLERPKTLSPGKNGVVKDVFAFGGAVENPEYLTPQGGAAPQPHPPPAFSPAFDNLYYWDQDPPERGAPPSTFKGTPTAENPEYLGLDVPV

[4] = SK-BR-3 cell growth inhibitors, pilot screen, 24 h, human (AID 572;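 active means viability at or below 10% of carrier control in both of two separate runs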;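 further: compound exposure lasted between 18 and 24 h rather than exactly 24 h; 100% = carrier-treated control wells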); settings: SK-BR-3 viability, CellTiter-Glo luminescence, at 10 µM, stronger effect = lower value
[5] = HUVEC growth inhibition – cell-based, human, primary screen (AID 575); settings: HUVEC proliferation, CellTiter-Glo luminescence, 72 h; at 10 µM; stronger effect = lower value;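 further: 100% = median of untreated cell wells with 0.1% DMSO on each plate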
Summary of the method: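 Test system: primary human umbilical vein endothelial cells. Quantity: 1250 cells/well. Compound: single 10 µM dose, 0.1% DMSO, from 5x medium stock. Timing: 72 h treatment at 37 °C. Detection: ATP-based CellTiter-Glo luminescent read. Benchmarks: vehicle and MePR control wells. Format: 384-well plates coated with collagen.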

[6] = growth inhibitors of H69AR lung tumor, primary screen, human, duplicate replicates (AID 580;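 active means viability at or under a set limit in both replicates, limit being median viability minus 3 SD, cut at about 48% in these data, passing the limit was not always enough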;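 further: 100% = mean luminescence of untreated wells and 0% = no signal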); settings: H69AR lung tumor cells viability, ATP luminescence, 72 h; at 10 µM; stronger effect = lower value
[7] = reversal of MRP1-mediated doxorubicin resistance, pilot screen, H69AR cells, doxorubicin co-treatment (AID 601;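 active means viability loss from added drug above about 55%, and viability with drug at most 40%, in both replicates, limit read from the data, passing the limit was not always enough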); settings: CellTiter-Glo, 72 h, at 10 µM; for differential viability (reversal): stronger effect = higher value
[8] = 384-well plate pilot, post-Golgi transport modulator project, inhibition of yeast transport mutant growth (AID 636; in the data active means inhibition above about 31%); settings: absorbance 615 nm, about 18 h, stronger effect = higher value
[9] = growth suppression of yeast trafficking mutant, preliminary HTS, modulators of trafficking downstream of Golgi apparatus project, 1536-format plate, OD 615 nm (AID 637; in the data active means inhibition above about 30%); settings: yeast transport mutant growth, absorbance 615 nm, 18 h; stronger effect = higher value
[10] = H69AR cells + 2 uM doxorubicin, measured here: viability with 2 uM doxorubicin, stronger effect = lower value
[11] = H69AR cells, compound alone cytotoxicity

| SMILES | inhibition [1] | viability [2] [%] | Her2 level [3] | viability [4] | viability [5] | viability [6] | differential viability (reversal) ([7]; H69AR cells + 2 uM doxorubicin) | viability [7, 10] [%] | viability [7, 11] [%] | inhibition [8] | inhibition [9] |
| --- | --- | --- | --- | --- | --- | --- | --- | --- | --- | --- | --- |
| NC(=O)CSP(=O)(c1ccccc1)c1ccccc1 | 0% (inactive) | 94 | 118% (inactive) | 94% (inactive) | 109% (inactive) | 102% (inactive) | 10.1% (inactive) | 92.3 | 102 | -8.53% (inactive) | -2.9% (inactive) |
| CN(C)[C@@H]1C(=O)C(C(N)=O)=C(O)[C@@]2(O)C(=O)C3=C(O)c4c(O)ccc(Cl)c4[C@@](C)(O)C3C[C@@H]12 (stereo partly drawn) | 1% (inactive) | 119 | 104% (inactive) | 119% (inactive) | 104% (inactive) | 96.8% (inactive) | 2.32% (inactive) | 94.5 | 96.8 |  |  |
| O=C(c1ccc2nc(-c3ccco3)c(-c3ccco3)nc2c1)N1CCC2(CC1)OCCO2 | 0% (inactive) | 93 | 106% (inactive) | 93% (inactive) | 97.1% (inactive) | 90.5% (inactive) | 7.87% (inactive) | 82.7 | 90.5 | -4.87% (inactive) | 4.33% (inactive) |
| CCOc1c(P(=S)(N(C)C)N(C)C)c(C)nn1-c1ccccc1 | 1% (inactive) | 83 | 120% (inactive) | 83% (inactive) | 98.6% (inactive) | 101% (inactive) | 17% (inactive) | 84.1 | 101 | -2.24% (inactive) | -11% (inactive) |
| NCCc1ccc(O)cc1 | 0% (inactive) | 112 | 112% (inactive) | 112% (inactive) | 103% (inactive) | 96.2% (inactive) | 4.17% (inactive) | 92.1 | 96.2 | -5% (inactive) | -21.1% (inactive) |
